Assay results published in paper PMC7327769 (Asian Journal of Pharmaceutical Sciences, 2019).

Experiments:
[1] = after oral administration to HIV-infected patients; cited from earlier work
[2] = Solubility testing of saquinavir in oils, surfactants, and co-surfactants; type: physicochemical; details: 20 °C, 24 h
In short: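 Excess test compound added to each neat excipient and stirred magnetically. Content quantified by HPLC with UV detection at 240 nm (retention 3.8 min). Expressed as mg/g, mean ± standard deviation.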

- Solubility of saquinavir ([2]; in Capryol 90 (oil)): 145 ± 12.6 mg/g
- Solubility of saquinavir ([2]; in Cremophor® EL (surfactant)): 55 ± 5.0 mg/g
- Solubility of saquinavir ([2]; in Labrafac® CM10 (oil)): 57 ± 4.2 mg/g
- Solubility of saquinavir ([2]; in Labrasol® (surfactant)): 105 ± 5.0 mg/g
- Solubility of saquinavir ([2]; in PEG 400 (co-surfactant)): 40 ± 3.4 mg/g
- Solubility of saquinavir ([2]; in Propylene glycol (co-surfactant)): 228 ± 19.5 mg/g
- Solubility of saquinavir ([2]; in Transcutol® HP (co-surfactant)): 158 ± 17.8 mg/g
- Solubility of saquinavir ([2]; in Triglyceride (oil)): 1.9 ± 0.4 mg/g
- Solubility of saquinavir ([2]; in Tween® 80 (surfactant)): 37 ± 4.3 mg/g
- Solubility of saquinavir ([2]; in Water (aqueous phase)): 2.2 ± 0.3 mg/g
Structure (SMILES): CC(C)(C)NC(=O)[C@@H]1C[C@@H]2CCCC[C@@H]2CN1C[C@@H](O)[C@H](Cc1ccccc1)NC(=O)[C@H](CC(N)=O)NC(=O)c1ccc2ccccc2n1 [saquinavir, Saquinavir]
- time of the highest saquinavir concentration in plasma [1]: 2 to 4 h
